Laboratory results from publication PMC6644768 (ACS Omega, 2018).

What was measured:
Type in all cases: cell-based
A549 cells [1] = assay: IC50 determination, sulforhodamine B assay, A549; conditions: A549 cell line, 24 h
Summary of the method: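 A549 cells (F-12K medium, 10% FBS) plated at 10 000 cells/well and grown 24 h, then exposed to a range of test compound concentrations for 24 h. Sulforhodamine B read-out: fixation in 50% TCA for 1 h at 4 °C, then 0.4% dye in 1% acetic acid for 1 h, 1% acetic acid washes, and solubilization in 10 mM Tris pH 10.0. Absorbance read at 520 nm. IC50 from nonlinear regression, three independent determinations.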

MCF-7 cells = assay: IC50 determination, sulforhodamine B assay, MCF-7; conditions: MCF-7, one cell cycle
Summary of the method: (§1)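 Sulforhodamine B proliferation assay as run for A549, but with cells exposed to test compound for one cell cycle. Read-out: TCA fixation, dye binding, Tris solubilization, absorbance at 520 nm. IC50 fitted by nonlinear regression; each cell line determined three times independently. Culture media: HeLa and MCF-7 in Eagle's MEM; L929 and B16F10 in DMEM; MCF 10A in DMEM/F12K with 10% FBS, EGF, hydrocortisone and insulin.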

MCF 10A cells = assay: IC50 determination, sulforhodamine B assay, MCF 10A; conditions: one cell cycle
Summary of the method: as §1

HeLa cells [2] = assay: Mitotic index by Hoechst 33258 staining; conditions: 20 nM; control 3 ± 0.6
Summary of the method: (§2)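 HeLa cells exposed to 75 and 200 nM test compound or 20 nM reference agent for 12 h. Cells immunostained for phospho-histone H3 (Ser10), with DNA counterstained by Hoechst 33258. Mitotic index scored either from DNA morphology or as phospho-H3-positive cells. Experiment performed three times; error given as standard deviation.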

HeLa cells [3] = assay: Mitotic index by phospho-histone H3 staining; conditions: 20 nM; control 3 ± 0.2
Summary of the method: as §2

HeLa cells [4] = assay: PI staining of dead cells; conditions: 20 nM, 24 h; control 6%
Summary of the method: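 HeLa cells on coverslips (2.5 × 10^4 cells/well, 24 h) given vehicle (0.1% DMSO), 75 or 200 nM test compound, or 20 nM reference agent for 24 h. Plates centrifuged at 2500 rpm for 15 min and washed in PBS. Cells stained with propidium iodide for 15 min at room temperature in the dark and imaged. PI-positive cells counted as a percentage. Two independent sets.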

ROS in HeLa cells = assay: Intracellular ROS by DCFDA dye; conditions: 6 h, control 2.4 ± 0.1
A549 cells [5] = assay: Scratch wound healing assay; conditions: 100 nM
tubulin in HeLa cells = assay: Soluble and polymeric tubulin in cells by western blot; conditions: 25 nM, control 2.1 ± 0.4

COc1ccc(/C=C\c2cc(OC)c(OC)c(OC)c2)cc1O [CA-4, combretastatin A-4]
IC50 (A549 cells [1]): 112 ± 7 nM | IC50 (MCF-7 cells): 18 ± 3 nM | IC50 (MCF 10A cells): 144 ± 31 nM | mitotic index, Hoechst staining (HeLa cells [2]): 40 ± 1.2 | mitotic index, phospho-histone staining (percentage of mitotic cells) (HeLa cells [3]): 38 ± 0.3% | PI-stained positive cells (HeLa cells [4]): 87% | fluorescence intensity of DCFDA per cell (ROS in HeLa cells; 20 nM): 3.6 ± 0.4 | inhibition of migration of A549 cells (A549 cells [5]; 10 h): 77 ± 5% | rate of migration (A549 cells [5]; vehicle 3 ± 0.7): 0.4 ± 0.2 μm/h

OO [Compound H2O2, H2O2]
fluorescence intensity of DCFDA per cell (ROS in HeLa cells; 100 μM): 4.5 ± 0.2

CC[C@]1(O)C[C@@H]2CN(CCc3c([nH]c4ccccc34)[C@@](C(=O)OC)(c3cc4c(cc3OC)N(C)[C@H]3[C@@](O)(C(=O)OC)[C@H](OC(C)=O)[C@]5(CC)C=CCN6CC[C@]43[C@@H]65)C2)C1 [vinblastine]
ratio of polymeric to soluble tubulin (tubulin in HeLa cells): 1.4 ± 0.9
